Assay results reported in ChEMBL document CHEMBL1124609, “Synthesis and anticonvulsant properties of 2,3,3a,4-tetrahydro-1H-pyrrolo[1,2-a]benzimidazol-1-ones” (J Med Chem, 1989).

Key:
Rattus norvegicus [1] = species on record: Rattus norvegicus; assay: Anticonvulsant activity against maximal electroshock seizures(MES) in rats; assay type: functional
Outline: (§1)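 Adult male Wistar rats (200-250 g), groups of 10, dosed ip in 80% DMSO/20% distilled water. 60 min later a 50-mA, 60-Hz alternating current was given through ear electrodes for 0.2 s. Protection was absence of tonic hind limb extension. ED50 (±95% confidence limits) by Litchfield and Wilcoxon.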

Mus musculus [2] = species on record: Mus musculus; assay: Anticonvulsant activity against audiogenic seizures in DBA/2 mice; assay type: functional
Outline: (§2)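 DBA/2 mice of either sex (6-12 g, 21-25 days old), dosed ip in 80% DMSO/20% distilled water. 45 min later exposed to a mixed-frequency 109-dB sound for up to 60 s. Latency to and incidence of wild running, clonus, tonus and respiratory arrest were scored. ED50 (±95% confidence limits) by Litchfield and Wilcoxon.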

[3] = Relative lipophilicity; assay type: physicochemical; conditions: reversed-phase TLC, acetone/water 2:1
Outline: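 Reversed-phase TLC on silanized silica gel plates dried 1 h at 105 °C, with acetone/water 2:1 v/v as mobile phase. Compounds were applied from chloroform solution (3 mg/mL). Rf is the mean of five runs with different plate positions, and RM = log[(1/Rf) - 1].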

Rattus norvegicus [4] = species on record: Rattus norvegicus; assay: Compound was tested for its activity against tonic hind limb extension in MES test in rats; Completely antagonized; assay type: functional, Hindlimb; outline: as §1
Mus musculus [5] = species on record: Mus musculus; assay: Compound was tested for its activity against clonic seizures phase in […] mice; Completely protected; assay type: functional; outline: as §2

| SMILES | ED50 (Rattus norvegicus [1]) [µmol/kg] | ED50 (Mus musculus [2]) [µmol/kg] | RM [3] | Activity (Rattus norvegicus [4]) [µM/kg] | Activity (Mus musculus [5]) [µM/kg] |
| --- | --- | --- | --- | --- | --- |
| O=C1CCC2(c3ccc(Cl)cc3)Nc3ccc(Cl)cc3N12 (centres undefined) | 501 | 347 | 0.073 |  |  |
| Cc1ccc2c(c1)N1C(=O)CCC1(C)N2 (centres undefined) | 197 | 122 | -0.279 |  |  |
| O=C1CCC2(c3ccc(F)cc3)Nc3ccc(Cl)cc3N12 (centres undefined) | 198 | 178 | 0.028 |  |  |
| O=C1CCC2(c3ccccc3)Nc3cc(Cl)ccc3N12 (centres undefined) | 126 | 95.9 | -0.007 |  |  |
| O=C1CCC2(c3ccc(F)cc3)Nc3cc(Cl)ccc3N12 (centres undefined) | 105 | 87.3 | 0.019 |  |  |
| Cc1ccc2c(c1)NC1(C)CCC(=O)N21 (centres undefined) | 141 | 97.7 | -0.284 |  |  |
| O=C1CCC2(c3ccc(Cl)cc3)Nc3ccccc3N12 (centres undefined) | 234 | 166 | -0.033 |  |  |
| CC12CCC(=O)N1c1ccccc1N2 (centres undefined) | 35.5 | 26.3 | -0.341 | 200 | 100 |
| O=C1CCC2(c3ccccc3)Nc3ccccc3N12 (centres undefined) | 200 | 161 | -0.131 |  |  |
| CC12CCC(=O)N1c1ccc(Cl)cc1N2 (centres undefined) | 88.2 | 79.4 | -0.167 |  |  |
| CC12CCC(=O)N1c1ccc([N+](=O)[O-])cc1N2 (centres undefined) | > 600 | > 600 | -0.187 |  |  |
| O=C1CCC2(c3ccc(Cl)cc3)Nc3cc(Cl)ccc3N12 (centres undefined) | 281 | 143 | 0.068 |  |  |
| O=C1CCC2(c3ccc(F)cc3)Nc3ccccc3N12 (centres undefined) | 575 | 356 | -0.084 |  |  |
| O=C1CCC2(c3ccccc3)Nc3ccc(Cl)cc3N12 (centres undefined) | 271 | 179 | -0.005 |  |  |
| CC12CCC(=O)N1c1cc([N+](=O)[O-])ccc1N2 (centres undefined) | > 600 | > 600 | -0.237 |  |  |
| CC12CCC(=O)N1c1cc(Cl)ccc1N2 (centres undefined) | 234 | 148 | -0.162 |  |  |
| O=C1NC(=O)C(c2ccccc2)(c2ccccc2)N1 [PHENYTOIN] | 55.5 | 19.8 |  |  |  |
| CCCC(CCC)C(=O)O [VALPROIC ACID] | 1890 | 1230 |  |  |  |
